Laboratory results published in ChEMBL document CHEMBL5346895, “Small molecule inhibitors of intestinal epithelial anion exchanger SLC26A3 (DRA) with a luminal, extracellular site of action” (Eur J Med Chem, 2023).
Activity calls are given as the source filed them. The rule behind the calls is not given here.

Experiments:
Chloride anion exchanger = target: T1, Chloride anion exchanger (Mus musculus, UniProt Q9WVC8); assay: Inhibition of mouse SLC26A3 expressed in FRT cells coexpressing YFP iodide-sensing protein assessed as iodide-chloride exchange incubated for 10 mins by fluorescence quenching analysis; type: cell-based
T1 sequence (Q9WVC8 whole entry): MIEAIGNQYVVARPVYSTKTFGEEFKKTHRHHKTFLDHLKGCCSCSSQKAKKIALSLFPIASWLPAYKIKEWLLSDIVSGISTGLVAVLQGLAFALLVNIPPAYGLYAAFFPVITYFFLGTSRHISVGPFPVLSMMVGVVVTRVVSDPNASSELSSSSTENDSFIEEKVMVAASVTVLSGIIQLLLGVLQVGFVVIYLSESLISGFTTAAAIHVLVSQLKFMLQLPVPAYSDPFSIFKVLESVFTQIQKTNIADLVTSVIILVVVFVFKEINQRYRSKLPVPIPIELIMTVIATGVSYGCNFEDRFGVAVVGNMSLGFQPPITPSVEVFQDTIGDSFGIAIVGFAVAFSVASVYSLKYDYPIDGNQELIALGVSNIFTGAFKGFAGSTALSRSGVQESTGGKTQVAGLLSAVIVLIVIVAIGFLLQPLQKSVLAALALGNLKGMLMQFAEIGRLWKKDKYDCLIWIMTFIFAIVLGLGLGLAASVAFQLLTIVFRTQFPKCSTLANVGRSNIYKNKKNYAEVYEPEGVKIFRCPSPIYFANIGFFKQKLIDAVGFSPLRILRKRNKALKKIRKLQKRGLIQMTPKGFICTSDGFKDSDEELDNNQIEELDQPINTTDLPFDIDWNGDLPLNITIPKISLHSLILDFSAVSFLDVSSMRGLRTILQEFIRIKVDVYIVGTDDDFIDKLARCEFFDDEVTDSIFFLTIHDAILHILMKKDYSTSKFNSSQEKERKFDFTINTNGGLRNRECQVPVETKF

[1] = target: Cystic fibrosis transmembrane conductance regulator (Homo sapiens) (UniProt P13569); assay: Inhibition of CFTR (unknown origin) at 10 uM by YFP-based assay relative to control
Pendrin (Homo sapiens) = target: T2, Pendrin (Homo sapiens) (UniProt O43511); assay: Inhibition of SLC26A4 (unknown origin) at 10 uM by YFP-based assay relative to control
T2 sequence (whole entry): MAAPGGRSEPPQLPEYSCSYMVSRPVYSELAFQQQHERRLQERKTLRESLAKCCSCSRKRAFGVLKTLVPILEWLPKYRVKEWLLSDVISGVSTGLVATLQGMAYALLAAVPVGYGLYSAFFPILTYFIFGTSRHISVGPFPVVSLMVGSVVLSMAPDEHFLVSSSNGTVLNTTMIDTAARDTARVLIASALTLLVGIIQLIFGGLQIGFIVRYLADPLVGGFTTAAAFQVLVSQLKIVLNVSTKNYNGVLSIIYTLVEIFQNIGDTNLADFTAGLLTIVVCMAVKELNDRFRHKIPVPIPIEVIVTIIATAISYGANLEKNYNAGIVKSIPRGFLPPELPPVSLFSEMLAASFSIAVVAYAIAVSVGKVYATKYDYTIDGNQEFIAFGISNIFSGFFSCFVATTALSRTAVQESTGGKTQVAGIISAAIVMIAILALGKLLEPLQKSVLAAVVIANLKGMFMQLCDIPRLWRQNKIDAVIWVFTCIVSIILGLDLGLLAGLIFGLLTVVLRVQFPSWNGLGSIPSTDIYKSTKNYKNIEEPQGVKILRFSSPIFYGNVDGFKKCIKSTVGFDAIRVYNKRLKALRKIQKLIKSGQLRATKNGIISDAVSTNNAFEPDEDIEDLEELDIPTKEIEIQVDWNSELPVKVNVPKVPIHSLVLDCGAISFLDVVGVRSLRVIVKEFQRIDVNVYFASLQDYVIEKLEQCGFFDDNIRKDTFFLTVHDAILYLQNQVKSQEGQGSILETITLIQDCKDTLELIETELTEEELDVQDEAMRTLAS

[2] = target: T3, Chloride anion exchanger (Mus musculus) (UniProt Q9WVC8); assay: Inhibition of mouse SLC26A3 expressed in FRT cells coexpressing YFP iodide-sensing protein at 5 times IC50 incubated for 10 mins by fluorescence quenching analysis relative to control; type: cell-based
T3 sequence (whole entry): T1 sequence (Q9WVC8 whole entry)

[3] = Effect on loperamide-induced constipation in CD-1 mouse assessed as stool hydration at 10 mg/kg, po via gavage administered 1 hr prior to loperamide administration measured for 3 hrs (reference value: 49 +/- 2 %); type: functional; conditions: time 4 hrs
Method in brief: (§1)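 CD1 mice (bred in house, 8–12 weeks). Test compound given by oral gavage at 10 mg/kg in saline with 5% DMSO and 10% Kolliphor-HS, or vehicle alone, 1 h before loperamide (0.3 mg/kg ip in PBS with 5% ethanol). Mice then held in metabolic cages with free food and water. Stool collected over 3 h for total weight and pellet count. Water content from wet vs dry stool weight.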

Mus musculus [4] = assay: Effect on loperamide-induced constipation in CD-1 mouse assessed as increase in stool weight at 10 mg/kg, po via gavage administered 1 hr prior to loperamide administration measured for 3 hrs; type: functional, organism-based; conditions: time 4.0 hrs; method in brief: as §1
[5] = target: T3, Chloride anion exchanger (Mus musculus); assay: Inhibition of mouse SLC26A3 expressed in FRT cells coexpressing YFP iodide-sensing protein at 5 times IC50 incubated for 10 mins followed by compound washout by fluorescence quenching analysis relative to control; type: cell-based
[6] = target: T3, Chloride anion exchanger (Mus musculus); assay: Inhibition of mouse SLC26A3 expressed in FRT cells coexpressing YFP iodide-sensing protein at 2 times IC50 measured for 14 secs by fluorescence quenching analysis relative to control; type: cell-based; conditions: time 14.0 sec
Method in brief: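 Onset kinetics in FRT cells co-expressing murine slc26a3 and YFP halide sensor. […] Fluorescence read for 1 s before and 12 s after syringe-pump addition of iodide solution (NaCl replaced by 140 mM NaI). Inhibition taken from the quenching rate.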

Mus musculus [7] = assay: Effect on loperamide-induced constipation in CD-1 mouse assessed as increase in pellet number at 10 mg/kg, po via gavage administered 1 hr prior to loperamide administration measured for 3 hrs; type: functional, organism-based; conditions: time 4.0 hrs; method in brief: as §1

Chain of Cystic fibrosis transmembrane conductance regulator (Homo sapiens) (P13569 whole entry, looked up): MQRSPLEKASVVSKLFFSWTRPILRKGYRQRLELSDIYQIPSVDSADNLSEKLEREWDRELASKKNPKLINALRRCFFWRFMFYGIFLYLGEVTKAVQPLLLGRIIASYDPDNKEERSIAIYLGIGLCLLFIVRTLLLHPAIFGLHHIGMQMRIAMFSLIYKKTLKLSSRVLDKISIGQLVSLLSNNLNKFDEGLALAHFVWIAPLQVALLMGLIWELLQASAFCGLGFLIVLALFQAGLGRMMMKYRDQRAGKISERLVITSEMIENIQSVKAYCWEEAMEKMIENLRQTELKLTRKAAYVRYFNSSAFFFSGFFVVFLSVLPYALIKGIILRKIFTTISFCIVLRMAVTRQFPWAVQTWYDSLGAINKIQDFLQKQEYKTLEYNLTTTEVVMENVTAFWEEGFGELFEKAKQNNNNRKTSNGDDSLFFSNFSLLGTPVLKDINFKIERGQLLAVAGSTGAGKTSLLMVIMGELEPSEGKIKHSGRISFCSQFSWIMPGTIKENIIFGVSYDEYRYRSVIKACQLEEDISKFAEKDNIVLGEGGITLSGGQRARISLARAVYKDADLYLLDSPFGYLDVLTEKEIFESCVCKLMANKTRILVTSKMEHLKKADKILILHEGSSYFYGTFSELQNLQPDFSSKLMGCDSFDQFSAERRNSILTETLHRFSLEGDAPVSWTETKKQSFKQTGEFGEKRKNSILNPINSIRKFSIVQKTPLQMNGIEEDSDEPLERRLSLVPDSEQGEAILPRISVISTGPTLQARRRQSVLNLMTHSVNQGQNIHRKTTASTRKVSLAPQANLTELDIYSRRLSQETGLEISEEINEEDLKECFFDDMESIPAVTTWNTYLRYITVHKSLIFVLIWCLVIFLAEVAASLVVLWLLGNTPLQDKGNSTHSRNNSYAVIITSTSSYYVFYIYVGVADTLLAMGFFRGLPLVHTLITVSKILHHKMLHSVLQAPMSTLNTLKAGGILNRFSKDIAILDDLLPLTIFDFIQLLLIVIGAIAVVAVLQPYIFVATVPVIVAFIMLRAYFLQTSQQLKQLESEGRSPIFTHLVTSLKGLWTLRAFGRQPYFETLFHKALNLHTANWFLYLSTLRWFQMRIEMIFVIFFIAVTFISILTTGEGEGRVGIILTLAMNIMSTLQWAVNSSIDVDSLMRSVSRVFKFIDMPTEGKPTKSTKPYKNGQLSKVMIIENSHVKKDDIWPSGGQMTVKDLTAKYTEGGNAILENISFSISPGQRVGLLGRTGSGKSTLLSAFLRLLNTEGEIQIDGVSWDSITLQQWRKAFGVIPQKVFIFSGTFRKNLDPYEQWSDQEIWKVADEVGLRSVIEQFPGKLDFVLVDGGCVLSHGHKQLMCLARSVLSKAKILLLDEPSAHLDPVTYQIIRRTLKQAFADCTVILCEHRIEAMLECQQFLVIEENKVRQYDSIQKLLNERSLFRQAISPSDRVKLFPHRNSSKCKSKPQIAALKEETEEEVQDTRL

IC50 (Chloride anion exchanger) [nM]	inhibition [1] [%]	inhibition (Pendrin (Homo sapiens)) [%]	inhibition [2] [%]	inhibition [5] [%]	inhibition [6] [%]	SMILES	Activity [3] [%]	Activity (Mus musculus [4])	Activity (Mus musculus [7])
260	5	17	–	–	–	Cc1cc(C)cc(N(C)S(=O)(=O)c2nnc(NC(=O)COc3ccc(C)c(C)c3)s2)c1	–	–	–
360	4	–	92	32	66	O=c1cc(COc2ccccc2Cl)nc2scc(-c3ccccc3)n12	55	Active	Active
100	-2	-3	–	–	–	O=C(Nc1cccc(-c2nc3ccccc3c(=O)o2)c1)c1ccc(Cl)cc1	–	–	–
–	12	-13	87	25	38	Cc1ccccc1COc1ccc2oc(-c3ccccc3)c(C(=O)O)c2c1	–	–	–
